{"data": "Assay results pooled from the literature", "organism": "Enterococcus faecalis", "note": "Lines come from different studies, so protocols differ. pIC50: −log10 of the molar value."}
{"Compound": "CCCCCCCCCCCCCCCC(=O)NS(=O)(=O)Oc1ccc(OC)cc1", "test": "microbial growth", "test system": "ATCC33186", "measurement": "MIC", "result": "> 200 µg/mL"}
{"Compound": "CC(C)CCCCCCCCCCCCCCc1cc(O)cc(O)c1", "test": "microbial growth", "test system": "ATCC29212", "measurement": "pIC50", "result": 4.77}
{"Compound": "CC1(C)S[C@@H]2[C@H](NC(=O)[C@H](N)c3ccccc3)C(=O)N2[C@H]1C(=O)O", "test": "microbial growth, well diffusion", "test system": "ATCC51299", "conditions": "60000 µg/mL", "measurement": "inhibition zone", "result": "28 mm"}
{"Compound": "CCCCCCCCCCCCCCCC(=O)CP(=O)(O)O", "test": "microbial growth", "test system": "ATCC33186", "measurement": "MIC", "result": "12.5 µg/mL"}
{"Compound": "C=C(NC(=O)C(=C)NC(=O)c1csc(C2=N[C@@H]3c4csc(n4)[C@H]4NC(=O)c5csc(n5)[C@H]([C@](C)(O)[C@@H](C)O)NC(=O)[C@H]5CSC(=N5)/C(=C/C)NC(=O)[C@H]([C@@H](C)O)NC(=O)c5csc(n5)[C@]3(CC2)NC(=O)[C@H](C)NC(=O)C(=C)NC(=O)[C@H](C)NC(=O)[C@H]([C@@H](C)CC)N[C@@H]2C=Cc3c([C@H](C)O)cc(nc3[C@H]2O)C(=O)O[C@@H]4C)n1)C(N)=O", "test": "microbial growth", "test system": "VRE", "measurement": "MIC", "result": "0.12 µg/mL"}
{"Compound": "CC(C)CCCCCCCCCCCCCCCc1cc(O)cc(O)c1", "test": "microbial growth", "test system": "ATCC29212", "measurement": "pIC50", "result": 4.82}
{"Compound": "CCCCCCCC/C=C\\CCCCCCCC(=O)C(F)(F)P(=O)(O)O", "test": "microbial growth", "test system": "ATCC33186", "measurement": "MIC", "result": "6.25 µg/mL"}
{"Compound": "COc1ccc(CNO)c(C)c1", "test": "microbial growth", "test system": "ATCC19433", "conditions": "8 h", "measurement": "MIC50", "result": "< 80 µg/mL"}
{"Compound": "CCCCCCCCCCCCCCCC(=O)NS(=O)(=O)Oc1ccc(Cl)c(Cl)c1", "test": "microbial growth, broth dilution", "test system": "ATCC33186", "measurement": "MIC", "result": "0.8 µg/mL"}
{"Compound": "CC(C)CCCCCCCCCCCCc1cc(O)cc(O)c1", "test": "microbial growth", "test system": "ATCC29212", "measurement": "pIC50", "result": 4.09}
{"Compound": "CC1(C)S[C@@H]2[C@H](NC(=O)COc3ccccc3)C(=O)N2[C@H]1C(=O)O", "test": "microbial killing", "conditions": "drug-resistant strain, clinical isolate", "measurement": "MBC", "result": "> 128 µg/mL"}
{"Compound": "CCCCCCCC(=O)CP(=O)(O)O", "test": "microbial growth", "test system": "ATCC33186", "measurement": "MIC", "result": "> 200 µg/mL"}
{"Compound": "CCCCCCCCCCCCCCCC(=O)NS(=O)(=O)OC1CCN(C(=O)OC(C)(C)C)CC1", "test": "microbial growth, broth dilution", "test system": "ATCC33186", "measurement": "MIC", "result": "25 µg/mL"}
{"Compound": "CN[C@H](CC(C)C)C(=O)N[C@H]1C(=O)N[C@@H](CC(N)=O)C(=O)N[C@H]2C(=O)N[C@H]3C(=O)N[C@H](C(=O)N[C@H](C(=O)O)c4cc(O)cc(O)c4-c4cc3ccc4O)[C@H](O)c3ccc(c(Cl)c3)Oc3cc2cc(c3O[C@@H]2O[C@H](CO)[C@@H](O)[C@H](O)[C@H]2O[C@H]2C[C@](C)(N)[C@H](O)[C@H](C)O2)Oc2ccc(cc2Cl)[C@H]1O", "test": "microbial killing", "conditions": "drug-resistant strain, clinical isolate", "measurement": "MBC", "result": "32 µg/mL"}
